Activity calls are given as the source filed them. No cut-off for these calls is given here.
Columns and labels:
[1] = test system: HCC 2998; experiment: Cytotoxicity against human HCC2998 cells; type: functional, cell-based
Procedure, shortened: (§1)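 Human colon cancer and leukaemia line panel. Compounds tested from 10^-4 to 10^-8 M, and IC50 values determined.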

[2] = test system: K562; experiment: Cytotoxicity against human K562 cells; type: functional, cell-based; procedure, shortened: as §1
[3] = test system: KM12; experiment: Cytotoxicity against human KM12 cells; type: functional, cell-based; procedure, shortened: as §1
[4] = test system: HCT-116; experiment: Cell cycle arrest in human HCT116 cells assessed as accumulation at G0/G1 phase at 1 uM after 48 hrs using propidium iodide staining by flow cytometry (reference value: 92.07%); type: functional
[5] = test system: HSC-2; experiment: Induction of apoptosis in human HSC2 cells assessed as increase of caspase-3 activation using DEVD-pnitroanilide as substrate after 6 hrs; type: functional, cell-based
Procedure, shortened: (§2)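 HSC-2 and HL-60 cells were exposed for up to 6 h and then lysed. Lysates were mixed with DEVD-p-nitroanilide and incubated at 37 °C for 2 h. Released p-nitroanilide was read at 405 nm.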

[6] = test system: HSC-2; experiment: Induction of apoptosis in human HSC2 cells assessed as formation of internucleosomal DNA fragmentation at up to 0.8 uM after 6 hrs; type: functional, cell-based
[7] = test system: HSC-4; experiment: Selectivity index, ratio of CC50 for human normal cells to CC50 for human HSC4 cells; type: functional
[8] = test system: HCT-116; experiment: Cytotoxicity against human HCT116 cells; type: functional, cell-based; procedure, shortened: as §1
[9] = test system: HL-60; experiment: Induction of apoptosis in human HL60 cells assessed as formation of internucleosomal DNA fragmentation at up to 0.8 uM after 6 hrs; type: functional, cell-based
[10] = test system: COLO 205; experiment: Cytotoxicity against human COLO205 cells; type: functional, cell-based; procedure, shortened: as §1
[11] = test system: HSC-2; experiment: Induction of apoptosis in human HSC2 cells assessed as formation of internucleosomal DNA fragmentation at up to 0.8 uM after 24 hrs; type: functional, cell-based
[12] = test system: HSC-2; experiment: Cytotoxicity against human HSC2 cells after 48 hrs; type: functional; settings: HSC-2, 48 h
Procedure, shortened: (§3)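 Human HSC-2, HSC-3, HSC-4 squamous carcinoma and HL-60 promyelocytic leukaemia cells incubated with compound for 48 h. CC50, the concentration killing 50% of cells, read from a dose–response curve.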

[13] = target: T1, ATP-dependent translocase ABCB1 (Homo sapiens, UniProt P08183); experiment: Inhibition of human MDR1-mediated multidrug resistant in mouse L5178Y cells at 40 uM treated 10 mins before rhodamine 123 challenge measured after 20 mins relative to control; type: cell-based
Procedure, shortened: (§4)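 Compounds in DMSO were added at room temperature to mdr1-transfected and parental L5178Y cells. After 10 min, rhodamine 123 was added, followed by 20 min at 37 °C. Cellular rhodamine fluorescence was measured and expressed as fluorescence activity ratio (FAR); FAR >1 indicates MDR reversal.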

[14] = test system: HSC-2; experiment: Selectivity index, ratio of CC50 for human normal cells to CC50 for human HSC2 cells; type: functional
[15] = test system: HSC-4; experiment: Cytotoxicity against human HSC4 cells after 48 hrs; type: functional; settings: HSC-4, 48 h; procedure, shortened: as §3
[16] = test system: RPMI-8226; experiment: Cytotoxicity against human RPMI8226 cells; type: functional, cell-based; procedure, shortened: as §1
[17] = test system: HSC-2; experiment: Induction of apoptosis in human HSC2 cells assessed as increase of PARP1 cleavage at 0.4 uM after 12 hrs by Western blot analysis; type: functional, cell-based
Procedure, shortened: (§5)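 HSC-2 cells were treated at 0.4 µM and HL-60 cells at 0.2 µM. Cells were washed in ice-cold PBS and lysed in HEPES pH 7.4/Triton X-100 buffer with phosphatase and protease inhibitors. Lysates were run on 8% SDS-PAGE and transferred to PVDF. Blots were blocked in 5% milk and probed with anti-cleaved PARP1 and anti-β-actin, then HRP-conjugated secondary antibodies.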

[18] = test system: HL-60; experiment: Cytotoxicity against human HL60 cells after 48 hrs; type: functional; settings: HL-60, 48 h; procedure, shortened: as §3
[19] = test system: HL-60(TB); experiment: Cytotoxicity against human HL-60(TB) cells; type: functional, cell-based; procedure, shortened: as §1
[20] = test system: HL-60; experiment: Selectivity index, ratio of CC50 for human normal cells to CC50 for human HL60 cells; type: functional
[21] = Cytotoxicity against human HGF cells after 48 hrs; type: cell-based
Procedure, shortened: (§6)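 Cells were exposed to a dose range for 48 h, following a literature method. CC50 was read from the dose–response curve.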

[22] = test system: HL-60; experiment: Induction of apoptosis in human HL60 cells assessed as increase of PARP1 cleavage at 0.2 uM after 6 hrs by Western blot analysis; type: functional, cell-based; procedure, shortened: as §5
[23] = test system: MOLT-4; experiment: Growth inhibition of human Molt4/C8 cells; type: functional, cell-based
[24] = test system: HT-29; experiment: Cytotoxicity against human HT-29 cells; type: functional, cell-based; procedure, shortened: as §1
[25] = test system: HCT-116; experiment: Cell cycle arrest in human HCT116 cells assessed as accumulation at S phase at 1 uM after 48 hrs using propidium iodide staining by flow cytometry (reference value: 3.19%); type: functional
[26] = test system: HL-60; experiment: Induction of apoptosis in human HL60 cells assessed as formation of internucleosomal DNA fragmentation at up to 0.8 uM after 24 hrs; type: functional, cell-based
[27] = test system: L1210; experiment: Growth inhibition of mouse L1210 cells; type: functional, cell-based
[28] = test system: HCT-116; experiment: Cell cycle arrest in human HCT116 cells assessed as accumulation at G2/M phase at 1 uM after 48 hrs using propidium iodide staining by flow cytometry (reference value: 4.75%); type: functional
[29] = test system: HL-60; experiment: Induction of apoptosis in human HL60 cells assessed as increase of caspase-3 activation using DEVD-pnitroanilide as substrate after 6 hrs; type: functional, cell-based; procedure, shortened: as §2
[30] = test system: SW-620; experiment: Cytotoxicity against human SW620 cells; type: functional, cell-based; procedure, shortened: as §1
[31] = target: T1, ATP-dependent translocase ABCB1; experiment: Inhibition of human MDR1-mediated multidrug resistant in mouse L5178Y cells at 4 uM treated 10 mins before rhodamine 123 challenge measured after 20 mins relative to control; type: cell-based; procedure, shortened: as §4
[32] = Cytotoxicity against human HPLF cells after 48 hrs; type: cell-based; procedure, shortened: as §6
[33] = test system: HSC-3; experiment: Selectivity index, ratio of CC50 for human normal cells to CC50 for human HSC3 cells; type: functional
[34] = test system: HSC-3; experiment: Cytotoxicity against human HSC3 cells after 48 hrs; type: functional; settings: HSC-3, 48 h; procedure, shortened: as §3
[35] = test system: HCT-15; experiment: Cytotoxicity against human HCT15 cells; type: functional, cell-based; procedure, shortened: as §1
[36] = test system: CCRF-CEM; experiment: Growth inhibition of human CEM cells; type: functional, cell-based
[37] = test system: HCT-116; experiment: Cell cycle arrest in human HCT116 cells assessed as accumulation at G0/G1 phase at 16 uM after 48 hrs using propidium iodide staining by flow cytometry (reference value: 92.07%); type: functional
[38] = test system: HCT-116; experiment: Cell cycle arrest in human HCT116 cells assessed as accumulation at S phase at 16 uM after 48 hrs using propidium iodide staining by flow cytometry (reference value: 3.19%); type: functional
[39] = test system: HCT-116; experiment: Cell cycle arrest in human HCT116 cells assessed as accumulation at G2/M phase at 16 uM after 48 hrs using propidium iodide staining by flow cytometry (reference value: 4.75%); type: functional

T1 sequence (P08183 whole entry): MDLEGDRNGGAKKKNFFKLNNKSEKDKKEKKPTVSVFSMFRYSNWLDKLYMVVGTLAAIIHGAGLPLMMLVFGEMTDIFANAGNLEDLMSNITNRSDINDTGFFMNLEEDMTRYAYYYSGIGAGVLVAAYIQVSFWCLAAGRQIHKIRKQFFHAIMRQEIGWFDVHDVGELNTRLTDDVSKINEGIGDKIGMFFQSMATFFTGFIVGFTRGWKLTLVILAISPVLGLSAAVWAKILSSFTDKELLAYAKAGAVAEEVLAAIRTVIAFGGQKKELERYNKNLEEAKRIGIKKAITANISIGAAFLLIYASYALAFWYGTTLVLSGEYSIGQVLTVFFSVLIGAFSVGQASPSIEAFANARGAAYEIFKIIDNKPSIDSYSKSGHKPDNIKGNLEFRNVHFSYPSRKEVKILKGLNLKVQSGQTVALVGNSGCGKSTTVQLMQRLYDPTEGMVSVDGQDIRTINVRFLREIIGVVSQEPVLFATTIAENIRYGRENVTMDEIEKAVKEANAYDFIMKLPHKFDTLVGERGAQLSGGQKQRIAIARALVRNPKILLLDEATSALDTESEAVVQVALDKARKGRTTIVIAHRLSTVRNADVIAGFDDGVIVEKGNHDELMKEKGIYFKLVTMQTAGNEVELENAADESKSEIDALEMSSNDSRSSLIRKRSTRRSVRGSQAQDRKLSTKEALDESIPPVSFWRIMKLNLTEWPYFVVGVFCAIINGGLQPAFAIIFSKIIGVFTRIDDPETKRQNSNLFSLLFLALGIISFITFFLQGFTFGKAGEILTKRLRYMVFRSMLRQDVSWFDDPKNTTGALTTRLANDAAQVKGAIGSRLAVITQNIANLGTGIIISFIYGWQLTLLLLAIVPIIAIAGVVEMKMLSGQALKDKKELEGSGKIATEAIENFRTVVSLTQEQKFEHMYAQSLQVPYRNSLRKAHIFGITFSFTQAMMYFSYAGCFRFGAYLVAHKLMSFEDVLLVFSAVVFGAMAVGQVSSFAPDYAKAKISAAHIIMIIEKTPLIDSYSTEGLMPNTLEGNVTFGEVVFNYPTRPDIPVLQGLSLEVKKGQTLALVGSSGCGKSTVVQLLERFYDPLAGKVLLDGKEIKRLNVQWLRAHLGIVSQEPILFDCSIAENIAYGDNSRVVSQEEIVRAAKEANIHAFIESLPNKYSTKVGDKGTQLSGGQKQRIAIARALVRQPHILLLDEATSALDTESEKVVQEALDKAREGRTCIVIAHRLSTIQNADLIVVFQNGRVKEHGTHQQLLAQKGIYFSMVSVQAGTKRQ

Compound: O=C1/C(=C/c2ccccc2)CN(C(=O)CC(=O)N2C/C(=C\c3ccccc3)C(=O)/C(=C/c3ccccc3)C2)C/C1=C\c1ccccc1
- IC50 [1]: 170 nM
- IC50 [2]: 50 nM
- IC50 [3]: 130 nM
- Activity [4]: 31.54%
- Activity [5]: Active
- Activity [6]: inactive
- Ratio [7]: 11
- IC50 [8]: 30 nM
- Activity [9]: Active
- IC50 [10]: 160 nM
- Activity [11]: Active
- CC50 [12]: 50 nM
- Ratio [13]: 53.3
- Ratio [14]: 18.4
- CC50 [15]: 84 nM
- IC50 [16]: 130 nM
- Activity [17]: Active
- CC50 [18]: 46 nM
- IC50 [19]: 290 nM
- Ratio [20]: 20
- CC50 at 48 h [21]: 1100 nM
- Activity [22]: Active
- growth inhibition (GI) [23]: Active
- IC50 [24]: 50 nM
- Activity [25]: 43.46%
- Activity [26]: Active
- growth inhibition (GI) [27]: Active
- Activity [28]: 25.01%
- Activity [29]: Active
- IC50 [30]: 50 nM
- Ratio [31]: 35.3
- CC50 at 48 h [32]: 1300 nM
- Ratio [33]: 20
- CC50 [34]: 46 nM
- IC50 [35]: 170 nM
- growth inhibition (GI) [36]: Active

Compound: COc1cc(/C=C/C(=O)CC(=O)/C=C/c2ccc(O)c(OC)c2)ccc1O [CURCUMIN]
- Activity [37]: 48.97%
- Activity [38]: 5.62%
- Activity [39]: 45.42%
